The subject of test [1] is RIP-Tag2 tumors. In words: Vascular regrowth after cessation of OSI-930 in RIP-Tag2 tumors. In kind it is in vivo, mice.
Test [2] relates to RIP-Tag2 tumors. Kind of test: RIP-Tag2 tumor vascularity. The test is classed as in vivo, mice. The method, boiled down:
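RIP-Tag2 mice, 9–10 weeks old, dosed up to 7 days. Vehicle (Labrafil or water); test compound 75 mg/kg BID by gavage; OSI-930 200 mg/kg QD by gavage; rapamycin 20 mg/kg QD ip. Perfusion-fixed, 60–80 µm sections stained for CD31 and basement membrane. Area density at threshold 30–50; empty sleeves scored. SEM of 3–8 mice per group; ANOVA/Fisher PLSD.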

Test [3] deals with RIP-Tag2 tumors. Kind of test: Intratumoral hemorrhage. In kind it is in vivo, mice. The following applies: 4 days after cessation of OSI-930. Put shortly: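 Regrowth design in 10-week-old RIP-Tag2 mice: OSI-930 for 7 days, then vehicle, test compound or rapamycin for 4 days; vehicle-only arm runs 11 days. Perfusion-fixed tumors cut at 60–80 µm. Erythrocytes immunostained; area density from fluorescence images at empirical threshold 30–50. Values are SEM of 3–8 mice per group; ANOVA with Fisher PLSD.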

Another test concerns the target PI3Kγ (Homo sapiens, UniProt P48736). In words: Panel of 98 purified protein kinases: PI3Kγ. In kind it is biochemical. The following applies: 98 purified protein kinases panel, data not shown.
In another test the target is PI3Kδ (Homo sapiens, UniProt O00329). In words: Panel of 98 purified protein kinases: PI3Kδ. The test is classed as biochemical. The following applies: 98 purified protein kinases panel, data not shown.
Sequence of PI3Kδ (O00329 whole entry, species assumed): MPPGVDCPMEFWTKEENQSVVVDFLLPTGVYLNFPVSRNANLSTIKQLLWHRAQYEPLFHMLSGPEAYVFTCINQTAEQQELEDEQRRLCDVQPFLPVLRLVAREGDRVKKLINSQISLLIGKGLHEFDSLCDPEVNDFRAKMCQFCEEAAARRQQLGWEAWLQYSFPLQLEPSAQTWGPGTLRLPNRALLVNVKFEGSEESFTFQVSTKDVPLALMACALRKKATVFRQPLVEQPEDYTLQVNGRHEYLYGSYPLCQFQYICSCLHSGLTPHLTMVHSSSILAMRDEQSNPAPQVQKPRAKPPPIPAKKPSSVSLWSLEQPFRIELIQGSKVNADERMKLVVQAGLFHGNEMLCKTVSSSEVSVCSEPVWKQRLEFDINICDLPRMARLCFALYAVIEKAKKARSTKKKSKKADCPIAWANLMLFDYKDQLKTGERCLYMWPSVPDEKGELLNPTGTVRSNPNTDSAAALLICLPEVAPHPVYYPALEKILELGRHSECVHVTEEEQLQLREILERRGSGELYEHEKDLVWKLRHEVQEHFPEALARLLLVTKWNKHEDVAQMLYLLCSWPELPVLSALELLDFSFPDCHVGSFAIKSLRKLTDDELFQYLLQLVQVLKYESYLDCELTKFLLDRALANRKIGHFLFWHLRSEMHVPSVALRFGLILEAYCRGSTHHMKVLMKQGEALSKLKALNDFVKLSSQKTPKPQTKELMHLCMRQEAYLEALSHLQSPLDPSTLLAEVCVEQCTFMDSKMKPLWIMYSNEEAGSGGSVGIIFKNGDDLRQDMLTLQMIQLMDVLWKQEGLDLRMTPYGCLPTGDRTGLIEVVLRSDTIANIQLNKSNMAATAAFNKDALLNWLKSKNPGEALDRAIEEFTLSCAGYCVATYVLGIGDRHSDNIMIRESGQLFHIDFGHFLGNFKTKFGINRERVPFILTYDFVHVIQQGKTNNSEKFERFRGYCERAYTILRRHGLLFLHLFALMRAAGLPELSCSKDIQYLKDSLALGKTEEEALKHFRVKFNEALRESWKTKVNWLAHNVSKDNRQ
Sequence of PI3Kδ (P27986 whole entry partner, species assumed): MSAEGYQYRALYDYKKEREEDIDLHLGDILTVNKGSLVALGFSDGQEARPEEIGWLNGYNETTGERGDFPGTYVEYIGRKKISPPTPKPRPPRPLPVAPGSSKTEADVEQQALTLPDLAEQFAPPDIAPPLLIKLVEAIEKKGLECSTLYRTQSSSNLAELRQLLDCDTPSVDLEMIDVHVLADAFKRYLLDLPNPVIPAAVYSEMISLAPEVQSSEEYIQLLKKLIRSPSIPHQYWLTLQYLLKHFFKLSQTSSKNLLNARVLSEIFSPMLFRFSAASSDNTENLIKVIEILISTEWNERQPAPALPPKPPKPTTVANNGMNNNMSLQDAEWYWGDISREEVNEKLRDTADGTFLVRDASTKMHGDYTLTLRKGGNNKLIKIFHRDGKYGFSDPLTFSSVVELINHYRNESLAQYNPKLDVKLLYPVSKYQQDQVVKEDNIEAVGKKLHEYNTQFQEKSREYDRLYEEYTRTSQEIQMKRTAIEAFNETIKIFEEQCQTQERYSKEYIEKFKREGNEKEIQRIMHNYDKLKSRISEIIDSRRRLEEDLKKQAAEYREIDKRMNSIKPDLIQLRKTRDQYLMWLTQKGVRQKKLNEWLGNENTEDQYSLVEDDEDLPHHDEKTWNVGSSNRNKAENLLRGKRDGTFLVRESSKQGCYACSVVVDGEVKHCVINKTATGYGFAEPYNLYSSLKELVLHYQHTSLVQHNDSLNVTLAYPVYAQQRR
Test [4] has as its system RIP-Tag2 pancreatic neuroendocrine tumors. Kind of test: Signaling, proliferation and apoptosis in RIP-Tag2 tumors, single agents. The test is classed as in vivo, mice. The settings on record: for Akt and 4E-BP1 phosphorylation: 7-day treatment. Put shortly:
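RIP-Tag2 mice (9–10 weeks) treated 7 days: test compound 75 mg/kg BID gavage, rapamycin 20 mg/kg QD ip, or vehicle. Perfusion-fixed tumor sections (60–80 µm) immunostained for phospho-S6K, phospho-Akt and phospho-4E-BP1 with CD31, plus phospho-histone H3 and activated caspase-3. Examined by fluorescence/confocal microscopy and quantified. SEM of 3–8 mice per group; ANOVA with Fisher PLSD.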

A further test addresses RET (Homo sapiens, UniProt P07949). In words: Panel of 98 purified protein kinases: RET. In kind it is biochemical. The following applies: 98 purified protein kinases panel, data not shown.
Another test addresses MEK2 (Homo sapiens, UniProt P36507). Kind of test: Panel of 98 purified protein kinases: MEK2. The following applies: 98 purified protein kinases panel, data not shown. In kind it is biochemical.
The target in the next test is T1, PDK1 (Homo sapiens, UniProt O15530).
T1 sequence (O15530 1-556): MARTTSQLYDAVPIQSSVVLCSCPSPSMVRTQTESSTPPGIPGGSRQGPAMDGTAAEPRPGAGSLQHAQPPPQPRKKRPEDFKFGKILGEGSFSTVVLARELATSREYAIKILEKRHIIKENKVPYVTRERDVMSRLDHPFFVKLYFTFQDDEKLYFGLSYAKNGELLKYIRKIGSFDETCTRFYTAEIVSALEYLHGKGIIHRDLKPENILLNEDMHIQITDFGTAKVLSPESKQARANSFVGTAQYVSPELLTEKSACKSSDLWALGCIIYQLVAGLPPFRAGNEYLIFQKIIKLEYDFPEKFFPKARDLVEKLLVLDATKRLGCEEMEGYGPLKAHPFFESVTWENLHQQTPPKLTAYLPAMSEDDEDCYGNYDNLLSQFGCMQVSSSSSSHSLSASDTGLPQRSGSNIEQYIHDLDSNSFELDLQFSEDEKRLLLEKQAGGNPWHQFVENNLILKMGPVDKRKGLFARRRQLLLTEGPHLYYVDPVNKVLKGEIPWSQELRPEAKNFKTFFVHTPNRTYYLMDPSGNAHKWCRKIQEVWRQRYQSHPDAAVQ
In words: Activity against PDK1. In kind it is biochemical.

Test [5] deals with GEO colorectal xenograft. In words: GEO xenograft tumor growth. In kind it is in vivo, mice. The following applies: GEO xenografts, compared with rapamycin.
Another test addresses mTOR (Homo sapiens, UniProt P42345). In words: Panel of 98 purified protein kinases: mTOR. The following applies: 98 purified protein kinases panel. The test is classed as biochemical.
Test [6] has as its system RIP-Tag2 tumors. In words: VEGF in RIP-Tag2 tumor lysates, multiplex antibody array. In kind it is in vivo, mice. The following applies: for VEGF-B expression: data not shown. The method, boiled down:
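Tumors from RIP-Tag2 mice given vehicle, test compound or rapamycin. Tumor lysates run on mouse angiogenesis antibody arrays per manufacturer's directions. VEGF signal read as pixel density. SEM of 3–8 mice per group; ANOVA with Fisher PLSD.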

Test [7] relates to mTORC1 and mTORC2 signaling. Kind of test: In vitro mTORC1/mTORC2 signaling. The settings on record: for Akt phosphorylation at mTORC2-specific Ser473 site: Supplemental Figure 1A. The test is classed as cell-based.
The next test concerns the target JNK3 (Homo sapiens, UniProt P53779). Kind of test: Panel of 98 purified protein kinases: JNK3. In kind it is biochemical. The following applies: 98 purified protein kinases panel, data not shown.
Test [8] has as its system GEO colorectal xenograft. Kind of test: GEO xenograft pharmacodynamics. In kind it is in vivo, mice. The following applies: GEO xenografts, 12 days. The method, boiled down: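 GEO cells implanted s.c. in right flank of nu/nu CD-1 mice and dosed for 12 days. Tumors collected 2, 8 and 24 h post-dose and snap frozen. Phospho- and total 4E-BP1 (37/46), Akt (473), S6 (235/236) quantified by Western blot; n=2.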

The target of a further test is PIP5Kγ (Homo sapiens, UniProt O60331). In words: Panel of 98 purified protein kinases: PIP5Kγ. The following applies: 98 purified protein kinases panel, data not shown. In kind it is biochemical.
Sequence of PIP5Kγ (O60331 whole entry): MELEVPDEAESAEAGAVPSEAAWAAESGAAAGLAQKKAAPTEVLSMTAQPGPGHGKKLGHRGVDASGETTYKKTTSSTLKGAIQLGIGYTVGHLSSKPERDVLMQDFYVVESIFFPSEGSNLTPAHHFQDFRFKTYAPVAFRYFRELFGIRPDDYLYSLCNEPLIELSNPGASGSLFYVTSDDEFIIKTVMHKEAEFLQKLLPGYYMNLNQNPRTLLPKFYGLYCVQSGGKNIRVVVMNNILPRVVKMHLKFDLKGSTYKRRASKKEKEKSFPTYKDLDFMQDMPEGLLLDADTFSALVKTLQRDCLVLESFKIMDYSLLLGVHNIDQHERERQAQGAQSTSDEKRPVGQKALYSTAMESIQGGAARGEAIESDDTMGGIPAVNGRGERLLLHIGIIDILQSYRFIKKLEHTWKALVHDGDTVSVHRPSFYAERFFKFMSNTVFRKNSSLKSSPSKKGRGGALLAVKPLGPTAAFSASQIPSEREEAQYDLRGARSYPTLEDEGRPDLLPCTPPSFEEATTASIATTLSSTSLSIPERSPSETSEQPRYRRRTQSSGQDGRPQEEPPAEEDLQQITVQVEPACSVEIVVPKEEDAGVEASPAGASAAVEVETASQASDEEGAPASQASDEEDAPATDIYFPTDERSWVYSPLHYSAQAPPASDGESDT

The results in this text go back to paper PMC3077087 (Cancer research, 2011).

Sequence of RET (P07949 29-1114, species assumed): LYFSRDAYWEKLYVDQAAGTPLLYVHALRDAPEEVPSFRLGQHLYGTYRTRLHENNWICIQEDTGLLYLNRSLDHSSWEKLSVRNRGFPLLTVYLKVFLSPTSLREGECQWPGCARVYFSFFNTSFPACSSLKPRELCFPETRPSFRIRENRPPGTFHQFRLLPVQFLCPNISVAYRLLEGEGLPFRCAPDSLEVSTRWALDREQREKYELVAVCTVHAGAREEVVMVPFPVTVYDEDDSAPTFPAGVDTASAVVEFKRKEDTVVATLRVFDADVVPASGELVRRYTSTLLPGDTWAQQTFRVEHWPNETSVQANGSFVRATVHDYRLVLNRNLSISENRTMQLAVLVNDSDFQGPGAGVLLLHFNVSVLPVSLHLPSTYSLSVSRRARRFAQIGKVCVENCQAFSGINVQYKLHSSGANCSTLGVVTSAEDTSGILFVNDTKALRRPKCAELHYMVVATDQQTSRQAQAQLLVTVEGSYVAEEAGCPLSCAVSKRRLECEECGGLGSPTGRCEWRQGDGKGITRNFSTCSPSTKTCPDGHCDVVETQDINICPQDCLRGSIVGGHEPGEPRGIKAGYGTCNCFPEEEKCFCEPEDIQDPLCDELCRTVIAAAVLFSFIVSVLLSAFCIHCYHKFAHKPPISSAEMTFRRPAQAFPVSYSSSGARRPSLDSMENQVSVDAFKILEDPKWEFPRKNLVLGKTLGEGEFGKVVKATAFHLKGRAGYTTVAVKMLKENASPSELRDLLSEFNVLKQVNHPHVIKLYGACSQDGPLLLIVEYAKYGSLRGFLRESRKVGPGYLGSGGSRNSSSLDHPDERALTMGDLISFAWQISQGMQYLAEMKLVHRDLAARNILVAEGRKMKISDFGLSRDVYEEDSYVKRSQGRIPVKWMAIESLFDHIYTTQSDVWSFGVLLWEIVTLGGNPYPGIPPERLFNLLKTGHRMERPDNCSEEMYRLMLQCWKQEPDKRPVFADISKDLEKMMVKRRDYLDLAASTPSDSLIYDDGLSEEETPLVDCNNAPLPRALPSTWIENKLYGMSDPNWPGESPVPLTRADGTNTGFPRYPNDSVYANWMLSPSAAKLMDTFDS
Sequence of PI3Kγ (P48736 whole entry, species assumed): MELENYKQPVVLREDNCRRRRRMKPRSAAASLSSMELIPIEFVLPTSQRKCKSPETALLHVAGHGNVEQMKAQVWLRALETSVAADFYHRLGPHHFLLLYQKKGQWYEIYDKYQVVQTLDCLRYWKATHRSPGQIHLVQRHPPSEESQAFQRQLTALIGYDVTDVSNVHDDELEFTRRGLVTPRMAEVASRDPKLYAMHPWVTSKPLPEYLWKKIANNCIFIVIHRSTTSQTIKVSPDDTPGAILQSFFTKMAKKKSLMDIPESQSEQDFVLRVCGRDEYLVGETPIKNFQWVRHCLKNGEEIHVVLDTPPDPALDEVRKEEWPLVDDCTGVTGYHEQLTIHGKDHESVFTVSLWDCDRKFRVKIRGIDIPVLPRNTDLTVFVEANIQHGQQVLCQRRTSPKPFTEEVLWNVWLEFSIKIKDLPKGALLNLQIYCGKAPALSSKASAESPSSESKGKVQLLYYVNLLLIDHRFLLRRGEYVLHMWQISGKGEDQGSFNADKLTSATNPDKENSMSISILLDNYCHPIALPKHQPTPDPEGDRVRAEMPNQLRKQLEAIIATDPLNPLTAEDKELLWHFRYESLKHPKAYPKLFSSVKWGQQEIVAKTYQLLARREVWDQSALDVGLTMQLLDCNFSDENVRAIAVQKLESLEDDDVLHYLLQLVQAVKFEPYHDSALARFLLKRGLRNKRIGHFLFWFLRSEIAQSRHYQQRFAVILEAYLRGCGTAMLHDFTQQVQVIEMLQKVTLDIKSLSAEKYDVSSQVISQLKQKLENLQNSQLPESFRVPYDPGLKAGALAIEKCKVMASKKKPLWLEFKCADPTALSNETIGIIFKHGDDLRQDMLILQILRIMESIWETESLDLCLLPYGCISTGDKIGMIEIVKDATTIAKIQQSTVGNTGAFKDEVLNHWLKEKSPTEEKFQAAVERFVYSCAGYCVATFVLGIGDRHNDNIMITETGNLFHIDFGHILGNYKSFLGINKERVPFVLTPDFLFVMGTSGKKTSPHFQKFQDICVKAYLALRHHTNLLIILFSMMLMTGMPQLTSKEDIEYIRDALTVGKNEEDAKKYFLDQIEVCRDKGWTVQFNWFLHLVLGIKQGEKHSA
Sequence of JNK3 (P53779 whole entry, species assumed): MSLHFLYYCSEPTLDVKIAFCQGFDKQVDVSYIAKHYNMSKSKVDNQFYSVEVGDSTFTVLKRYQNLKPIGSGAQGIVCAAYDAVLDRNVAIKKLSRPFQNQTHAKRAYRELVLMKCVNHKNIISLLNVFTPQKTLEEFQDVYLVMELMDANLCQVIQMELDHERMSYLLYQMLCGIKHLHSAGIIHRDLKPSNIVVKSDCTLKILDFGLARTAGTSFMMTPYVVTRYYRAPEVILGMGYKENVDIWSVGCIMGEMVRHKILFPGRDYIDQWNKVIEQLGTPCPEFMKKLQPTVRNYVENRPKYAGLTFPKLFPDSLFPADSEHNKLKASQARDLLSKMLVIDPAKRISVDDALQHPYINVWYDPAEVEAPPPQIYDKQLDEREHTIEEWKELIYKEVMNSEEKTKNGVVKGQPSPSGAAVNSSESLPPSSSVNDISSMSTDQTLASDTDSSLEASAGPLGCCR

For the compound `O=C(Nc1ccc(OC(F)(F)F)cc1)c1sccc1NCc1ccnc2ccccc12` [OSI-930], the “decrease in vessel density” value in the test on RIP-Tag2 tumors [1] (OSI-930 7 days, then vehicle 4 days after cessation) was 18%. In addition, the “reduction of tumor vascularity” value with RIP-Tag2 tumors [1] (regrowth study, OSI-930 for 7 days) is 63%. Besides, the “empty basement membrane sleeves (vessel regression)” value (from here on “empty basement membrane sleeves”) in the test with RIP-Tag2 tumors [2] (RIP-Tag2, 7 days) is reported as “numerous”. For the same compound, the “TER-119 levels, difference from baseline” value with RIP-Tag2 tumors [3] is on record as at most 28%.
As to `Nc1nccn2c1c(-c1cc3cccc(Cl)c3[nH]1)nc2[C@H]1CC[C@H](C(=O)O)CC1` [OXA-01], the “inhibition of PI3Kγ” value against PI3Kγ was “greater than 90%”. For the same compound, the “inhibition of PI3Kδ” value against PI3Kδ is recorded as “greater than 90%”. For the same compound, the “decrease in tumor vessel regrowth” value in the test on RIP-Tag2 tumors [1] (named drug for 1 day after withdrawal of OSI-930, data not shown) was “no significant decrease”. In addition, in test [4], the “Akt and 4E-BP1 phosphorylation” value is listed as “decreased”. Moreover, in test [4] (7 days), the “apoptosis measured by activated-caspase-3” value is recorded as “increased” and the “cellular proliferation determined by phospho-histone H3” value is on record as “decreased”. Moreover, on RET, the “inhibition of RET” value is “greater than 90%”. Besides, the “inhibition of MEK2” value against MEK2 is “inhibited”. At PDK1, the “activity against PDK1” value was “inactive”. The tumor growth entry with GEO colorectal xenograft [5] is on record as “slowed tumor growth more than did rapamycin”. In addition, the “inhibition of mTOR” value against mTOR is “fully inhibited”. For the same compound, the VEGF-B expression entry with RIP-Tag2 tumors [6] is “unchanged”. For the same compound, in test [7], the “4E-BP1 phosphorylation at Ser37/46” value is “inhibited” and the “Akt phosphorylation at mTORC2-specific Ser473 site” value (“Akt phosphorylation” below) was “dose-dependently attenuated”. Further, the “inhibition of JNK3” value on JNK3 is reported as “inhibited”. Besides, the “empty basement membrane sleeves” value in the test with RIP-Tag2 tumors [2] (RIP-Tag2, 7 days) was “not apparent”. In addition, the “reduction of tumor vascularity (CD31)” value in the test with RIP-Tag2 tumors [2] (RIP-Tag2, at 1, 2, or 4 days) is “not detectably reduced”.
For the compound `CO[C@H]1C[C@@H]2CC[C@@H](C)[C@@](O)(O2)C(=O)C(=O)N2CCCC[C@H]2C(=O)O[C@H]([C@H](C)C[C@@H]2CC[C@@H](O)[C@H](OC)C2)CC(=O)[C@H](C)/C=C(\C)[C@@H](O)[C@@H](OC)C(=O)[C@H](C)C[C@H](C)/C=C/C=C/C=C/1C` [rapamycin, reference compound], in test [4], the “phopsho-S6K relative to control” value was “inhibited”; the “Akt and 4E-BP1 phosphorylation” value is “not observed”. Besides, the “phospho-S6 and phospho-4E-BP1” value in the test on GEO colorectal xenograft [8] (20 mg/kg) is reported as “inhibited”. Further, in the test with RIP-Tag2 tumors [6], the “reduction of VEGF-A (densitometric analysis)” value is given as “no significant reduction” and the VEGF-B expression entry is “unchanged”. In test [7], the “4E-BP1 phosphorylation at Ser37/46” value is listed as “failed to inhibit”; the “S6Kinase and its substrate S6” value was “inhibited”; the “Akt phosphorylation” value was “failed to inhibit”. Further, in the test with RIP-Tag2 tumors [2] (RIP-Tag2, 7 days), the “empty basement membrane sleeves” value was “not apparent” and the “reduction of tumor vascularity (CD31) compared to baseline” value is “not significantly reduced”.
On to `COc1cccc2cc(-c3nc([C@H]4CC[C@H](C(=O)O)CC4)n4ncnc(N)c34)[nH]c12` [OSI-027], for which the “inhibition of PI3Kγ” value against PI3Kγ was “greater than 90%”. Besides, the “inhibition of PI3Kδ” value on PI3Kδ was “greater than 90%”. Also, the “4E-BP1, Akt, and S6 phosphorylation” value in the test with GEO colorectal xenograft [8] (65 mg/kg, after 2 hours) is “decreased”. Also, at RET, the “inhibition of RET” value is “greater than 90%”. Besides, the “inhibition of PIP5Kγ” value at PIP5Kγ is recorded as “significantly inhibited”. Further, at PDK1, the “activity against PDK1” value is “inactive”. The tumor growth result in the test on GEO colorectal xenograft [5] is “slowed tumor growth more than did rapamycin”. Further, the “inhibition of mTOR” value against mTOR is listed as “fully inhibited”. Moreover, in test [7], the “4E-BP1 phosphorylation at Ser37/46” value was “inhibited” and the “Akt phosphorylation” value is reported as “dose-dependently attenuated”.
